# Shown are actives, neighbours in structure and some others; about 1.9% of the full set was active somewhere.
# SR-BI DiI inh = blocks mouse SR-BI lipid uptake from DiI-HDL | Q61009 | ldlA[mSR-BI] CHO cells, DiI-HDL uptake fluorescence, 3 h | inhibition, % at 12.5 µM | 320,000 tested, 0.96% active | AID 488896;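 active = mean replicate inhibition of at least 70% and a set share of replicates each scoring 70 or more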
# GRK2 aptamer HTS = blocks RNA aptamer binding to human GRK2; P25098; bead flow cytometry, FAM-aptamer displacement from GRK2; inhibition of aptamer binding, % at 10 µM; 330,000 tested, 0.59% active;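 active = inhibition of aptamer binding above 40%, roughly 3 SD of noise, on plates passing a quality check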;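 note: median bead fluorescence of bound FAM aptamer so fluorescent compounds give negative values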
# Rin1-Abl PPI inh = human Rin1-Abl interaction inhibition; P00519+Q13671; TR-FRET Rin1/Abl binding, biochemical; 360,000 tested, 0.4% active; inhibition, % at 7.35 µM; AID 588664; in the data active = inhibition above about 5%, passing the limit was not always enough
# SR-BI uptake up = activators of SR-BI mediated HDL lipid uptake. activation, % at 12.5 µM. 320,000 tested, 0.096% active. CHO ldlA[mSR-BI] cells, DiI-HDL uptake fluorescence, 3 h; 100 = double the neutral-control signal;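 active = mean replicate activation of at least 60% and every replicate at or above 60%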
#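 Test system: SR-BI-overexpressing, LDLR-lacking CHO cells. Measured by: DiI fluorescence, bottom read. Medium: Ham's F12 with 0.5% BSA, HEPES 25 mM, pH 7.4. Timing: 3 h uptake period with compound, 37 °C.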
# GRK2 inh confirm = human GRK2 inhibition confirmation, cherry pick 1; shares compounds with GRK2 aptamer HTS; 2,000 tested, 4% active; bead-bound GRK2, FAM-aptamer displacement, flow cytometry; aptamer displacement, % at 10 µM;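 active = aptamer displacement above 40%, near three times the noise of non-fluorescent compounds, on plates passing quality checks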;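 note: negative values mostly reflect intrinsic compound fluorescence rather than true enhancement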
# Aptamer quench 1 = counter-screen for GRK2 aptamer inhibitors: fluorescent aptamer quenchers | Fluorescent RNA aptamer beads, quenching, flow cytometry; hits give high values | fluorescence change (kMESF span), kMESF (concentration not given with the values) | AID 504521 | shares compounds with GRK2 aptamer HTS | 110 tested, under 10 active;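 active = compounds whose bead fluorescence drops by more than 37 kMESF across the dose range, marking them as dye quenchers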
# FAM quench CP1 = counter-screen for GRK2 aptamer inhibitors: fluorescent aptamer quenchers. Carboxyfluorescein RNA aptamer on beads, flow cytometry quenching; hits give low values. AID 504580. shares compounds with GRK2 aptamer HTS. fluorescence response (% of DMSO), % at 10 µM. 2,000 tested, under 10 active;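 active = compounds that quench the bead-bound fluorescent RNA probe, cutting fluorescence to under half of the solvent control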;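 note: counterscreen run without GRK2 so only probe quenching by compound is measured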
# GRK2 CP2 = human GRK2 inhibition confirmation, cherry pick 2. shares compounds with GRK2 aptamer HTS. 360 tested, under 10 active. inhibition of aptamer binding, % at 10 µM. bead-bound GRK2, FAM-aptamer displacement, flow cytometry;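 active = inhibition of aptamer binding above 40%, about triple the noise seen with nonglowing compounds, on plates passing quality control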;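 note: negative values mostly come from compounds that fluoresce themselves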
# FAM quench SP = counter-screen for GRK2 binding hits: quenchers of fluorescent RNA aptamer; shares compounds with GRK2 aptamer HTS; carboxyfluorescein RNA aptamer beads, flow cytometry quenching; hits give low values; fluorescence response vs DMSO, % at 10 µM; 360 tested, under 10 active; AID 588494;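 active = response vs DMSO under 50%, meaning signal dropped by over half, treated as fluorescence quencher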;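 note: labelled aptamer on streptavidin beads without GRK2 as a quench counter-screen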
# A number is an active result; . = inactive; / = not tested or not shown.
SMILES,SR-BI DiI inh,GRK2 aptamer HTS,Rin1-Abl PPI inh,SR-BI uptake up,GRK2 inh confirm,FAM quench CP1,others
CCC(=O)Nc1nc(C)c(-c2csc(Nc3cccc(O)c3)n2)s1,.,.,.,.,/,/,
CC(=O)NC1(C)CCC2CC1C(C)=NC2(C)C (stereo not drawn),/,/,.,/,/,/,
CC1(C(=O)NCc2ccc(Cl)c(Cl)c2)Oc2cccnc2NC1=O (stereo not drawn),.,.,.,.,/,/,
CCOc1ccc(C(C)NC(=O)Cc2ccccc2F)cc1OCC (stereo not drawn),.,68,.,.,.,.,
O=C(COc1ccccc1N1C(=O)c2ccccc2C1=O)c1ccc(Cl)cc1,.,73,.,.,.,.,
COc1cc(/C=C2/C(=O)N(c3ccc(C(=O)O)cc3)N=C2C)cc(OC)c1O,.,.,.,.,/,/,
COc1ccc(N2CCN(CCCn3c(=S)[nH]c4ccccc4c3=O)CC2)cc1,.,.,.,.,.,.,
COc1cc(OC)cc(-c2c(-c3ccc(F)cc3)c3cc(-c4ccc(OC)nc4)ccc3n2C)c1,.,.,.,.,/,/,
N#CNC(=Nc1ccccc1)SCc1ccc(C(=O)O)cc1,.,.,.,.,/,/,
N#Cc1ccc(-c2nc3c4ccccc4ccn3c2Cc2cccc(Cl)c2)cc1,/,/,.,/,/,/,
COc1cccc(C2(O)CCN(C(=O)C(C)C)CC2)c1,.,55,.,.,.,.,
O=C(Nc1ccc(N2CCCC2)c(Cl)c1)c1cccnc1,.,60.0,.,.,.,37.2,
COc1cccc(-c2nc(CS(=O)(=O)CC(=O)N3CCN(C)CC3)c(C)o2)c1,.,.,.,.,/,/,
CN(Cc1ccccc1)C(=O)Cn1nnc(-c2ccccc2)c1COc1ccc2ccccc2c1,/,/,.,/,/,/,
Cn1c(Cn2c(=O)sc3ccccc32)nnc1SCC(=O)N1CCOCC1,.,.,.,.,/,/,
Cn1nc(N2CCN(S(=O)(=O)c3ccccc3)CC2)c(=O)n(C)c1=O,.,.,.,.,/,/,
O=C(CCCn1c(=S)[nH]c2ccccc2c1=O)N1CCN(c2cccc(Cl)c2)CC1,.,.,.,.,.,.,
Cc1cnc(C(=O)OCC(=O)c2ccc(C)s2)cn1,.,45,.,.,.,.,
Cc1ccc(NC(=O)CCS(=O)(=O)c2ccc3c(c2)NC(=O)C(C)S3)cc1Cl (stereo not drawn),.,.,.,.,/,/,GRK2 CP2=.;FAM quench SP=.
O=C(NC1CCCCC1)N1CCSC1=Nc1ccccc1,.,43.0,.,.,.,.,
CC[C@@H]1CCC[C@@H](O)[C@@H](C)C(=O)O[C@H](C)[C@@H](C)C/C=C(C)/C(OC)=C\C(=O)N(C)C([C@@H](C)CC)C(=O)N(C)[C@@H](C(C)C)C(=O)N(C)[C@@H](COC)C(=O)N2CCC[C@H]2C(=O)N(C)[C@@H](C(C)C)C(=O)N2CCC[C@H]2C(=O)O1 (stereo partly drawn),/,/,.,/,/,/,
CC(=O)CCN1C(=O)NC2(CCCc3ccccc32)C1=O (stereo not drawn),.,58.0,.,.,/,/,GRK2 CP2=.;FAM quench SP=.
CSc1ccc(OC2(C)CCN(Cc3ccc4c(c3)OCCO4)C2)cc1 (stereo not drawn),/,/,.,/,/,/,
Cc1ccc(Cl)cc1C1=CC(=O)C[C@H](c2ccc(F)cc2)C1,.,64,.,.,.,.,
Cc1ccccc1OCC(=O)OCC(=O)NC1CCCC(C)C1C (stereo not drawn),/,/,.,/,/,/,
SMILES,SR-BI DiI inh,GRK2 aptamer HTS,Rin1-Abl PPI inh,SR-BI uptake up,GRK2 inh confirm,FAM quench CP1,others
CCCCn1c(N)c(N(CCC(C)C)C(=O)COC(=O)/C=C/c2ccc(F)cc2)c(=O)[nH]c1=O,.,.,.,.,/,/,
CC(=O)Oc1ccc2ccc(=O)oc2c1,.,80,.,.,.,.,
COc1ccc(/C=N/NC(=O)c2cccc(NC(=O)c3ccccc3Cl)c2)cc1OC,.,.,.,.,/,/,
C=CCn1c(NC(=O)c2ccccc2Cl)c(C#N)c2nc3ccccc3nc21,.,43,.,.,.,.,
Cc1ccc(C(CC(=O)O)NC(=O)CN2C(=O)c3ccccc3C2=O)cc1 (stereo not drawn),.,.,.,.,/,/,
Cc1cccc(C(=O)NCC(=O)OCC(=O)N(C)CC(=O)Nc2ccc(F)cc2)c1,.,.,.,.,/,/,
CSc1ccccc1C(=O)Nc1cc(C)ccc1C,.,.,.,.,/,/,
Cc1ccc2nc(/C(C#N)=C\c3cc(O)ccc3[N+](=O)[O-])[nH]c2c1,.,.,.,.,/,/,
COC(=O)NNC(=O)COc1ccc(Br)c(C)c1,.,.,.,.,/,/,
O=C(Cn1c(C(F)(F)F)nc2ccccc21)OCC(=O)c1c[nH]c2ccccc12,/,80,.,/,/,/,GRK2 CP2=.;FAM quench SP=.
CC(c1nc2ccccc2c(=O)[nH]1)N1CCN(C)CC1 (stereo not drawn),.,.,.,.,/,/,GRK2 CP2=.;FAM quench SP=.
O=C(NCc1cccnc1)c1cc(C2CCCCN2S(=O)(=O)Cc2ccccc2)on1 (stereo not drawn),/,/,.,/,/,/,
C[C@]12C=CC(=O)C=C1CC[C@@H]1[C@@H]2C(=O)C[C@@]2(C)[C@H]1CC[C@]2(O)C(=O)COC(=O)CCC(=O)O,.,78,.,.,.,.,
O=C(O)c1ccc(Nc2nc3ccccc3nc2NS(=O)(=O)c2cccs2)cc1,.,94,.,.,.,.,
O=C(OCC(=O)N1CCN(S(=O)(=O)c2ccccc2)CC1)C1CCC1,.,59.0,.,.,/,/,GRK2 CP2=.;FAM quench SP=.
Cc1ccc(SCc2c(C(=O)N/N=C/c3ccc4c(c3)OCO4)nnn2-c2nonc2N)cc1,.,51.0,.,.,.,.,
COc1ccc2c(c1)C(=O)N(c1ccccc1C)C(=O)C2(C)C,.,78,.,.,.,.,
Cc1cnc(C(=O)OCC(=O)N(Cc2ccccc2)C(C)C)cn1,.,42,.,.,.,.,
O=C(O)c1cccc(-c2ccc(/C=c3/sc4nc5ccccc5n4c3=O)o2)c1,.,50.0,.,.,.,.,
Cc1oc(-c2ccccc2)cc1C(=O)Nc1ccc2ccccc2c1,.,98,.,.,.,.,
Cc1cc(F)ccc1NC(=O)c1cc(S(=O)(=O)N2CCc3ccccc32)cn1C,.,73,.,.,.,.,
CCCC(=O)N1CCC1(C)C(=O)NS(=O)(=O)c1cc2c(cc1C)CCCS2(=O)=O (stereo not drawn),/,/,.,/,/,/,

# Screening data as filed in PubChem.
